Compound activity: PubChem BioAssay, Sanford-Burnham Center for Chemical Genomics
Shown are actives, neighbours in structure and some others; about 3.9% of the full set was active somewhere.
tim23-1 inh = tim23-1 yeast growth inhibition. S. cerevisiae tim23-1 growth, BacTiter-Glo luminescence, 24 h. inhibition, % at 20 µM. 1.3% of 330,000 active;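 active means growth inhibition of the mutant yeast at or above 50%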;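 further: temperature-sensitive mutant grown at 25 °C; plate controls were DMSO-treated mutant yeast for no effect and medium wells lacking yeast for full effect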
CHOP UPR activ = activators of apoptotic arm of unfolded protein response (CHOP). 0.34% of 330,000 active. CHO-CHOP luciferase reporter, UPR activation, luminescence; percent of tunicamycin response over DMSO baseline. activation, % at 10 µM;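 active means at 10 µM dose, activation of 40% or more, normalized to positive control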;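 further: 100% = tunicamycin at 10 µg/mL and 0% = DMSO alone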
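Assay system: CHO cells with stable CHOP pathway luciferase reporter; Buffer or medium: F12 plus 10% serum; Times: 16-18 h cell attachment, then 6 h compound exposure, 37 °C; Signal: luciferase luminescence; Read-out basis: percent activation relative to tunicamycin control; Control set: tunicamycin high control, DMSO low control.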
XBP1 UPR activ = activators of adaptive arm of unfolded protein response (XBP1) | activation, % at 20 µM | CHO-XBP1 luciferase reporter, IRE1-XBP1 UPR activation, luminescence; percent of tunicamycin response, DMSO as zero | 0.33% of 330,000 active;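 active means versus positive control, 20 µM dose yields 30% or more activation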;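 further: 100% = tunicamycin at 10 µg/mL and 0% = DMSO only wells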
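Assay system: CHO-XBP1 luciferase reporter cells; Schedule: 6 h treatment, 37 °C; Detection: glow luminescence from Steady-Glo reagent; Benchmarks: high control tunicamycin 10 µg/mL final, low control DMSO vehicle only.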
TIM10 inh = inhibits growth of TIM10 yeast strain; S. cerevisiae TIM10 strain growth, BacTiter-Glo luminescence, 24 h; inhibition, % at 10 µM; 1.4% of 330,000 active; AID 463195;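 active means inhibition of 40% or more at the single tested concentration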;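 further: wild-type TIM10 isogenic control strain grown at permissive 25 °C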
tim10-1 inh = inhibits growth of tim10-1 mutant yeast. S. cerevisiae tim10-1 ts strain growth, BacTiter-Glo, 24 h. inhibition, % at 20 µM. 2.2% of 330,000 active. AID 463190;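 active means inhibition of at least 40%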;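 further: mutant grown at 25 °C; 0% = DMSO wells with yeast and 100% = wells holding no yeast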
tim10-1 conf = confirmation of tim10-1 mutant yeast growth inhibitors; shares compounds with tim10-1 inh; AID 463213; inhibition, % at 20 µM; 56% of 7,400 active; S. cerevisiae tim10-1 ts strain growth, BacTiter-Glo, 24 h;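 active means inhibition of yeast growth at or above a set limit in either of two repeat tests at 20 µM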;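 further: tim10-1 mutant grown at permissive 25 °C to find synthetic lethal compounds; 0% = DMSO yeast wells and 100% = medium wells without yeast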
TIM10 conf = TIM10 yeast growth inhibition, confirmed. inhibition, % at 10 µM. 63% of 4,600 active. shares compounds with TIM10 inh. AID 463215. S. cerevisiae tim10 strain growth, BacTiter-Glo luminescence, 24 h;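 active means inhibition of yeast growth at or above a set limit in either of two replicates at 10 µM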;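 further: this counterscreen used the strain with wild-type TIM10; 0% = yeast with DMSO and 100% = medium wells lacking yeast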
Active calls of the source: *; nt = no result shown.

SMILES | tim23-1 inh | CHOP UPR activ | XBP1 UPR activ | TIM10 inh | tim10-1 inh | tim10-1 conf | TIM10 conf
CCOC(=O)c1sc(NC(=O)Cc2c(F)cccc2Cl)nc1C | 46.7 | 2.5 | 6.2 | 43.6* | 46.6* | 43.0* | 36.0*
C=CCc1ccc(OCCOc2cccc3ccc(C)nc23)c(OC)c1 | 45.9 | 3.6 | -0.4 | 51.7* | 42.3* | 32.3* | 31.0*
COc1ccc(/C=N/Nc2nnc(Cc3ccc(OC)c(OC)c3)c(=O)[nH]2)cc1OC | -1.6 | -1.4 | 2.0 | 13.5 | 7.1 | nt | nt
CN(C)c1ccc(Nc2nc(N)c3ccccc3n2)cc1 | 43.3 | -9.6 | -8.8 | 44.4* | 55.4* | 50.0* | 35.8*
COc1ccc2nc3oc(C(=O)N4CCN(c5cccc(Cl)c5)CC4)cc3cc2c1 | 37.1 | -0.7 | -0.6 | 63.3* | 60.5* | 8.6 | 10.4
COc1ccc(-c2ccc(OC)c([C@H]3[C@H]4C=CC[C@@H](C)[C@@H]4C(=O)N3Cc3ccccc3)c2)cc1OC | 31.9 | 1.6 | 3.8 | 11.3 | 24.9 | nt | nt
CC1CCN(c2c([N+](=O)[O-])nn(-c3ccc4c(c3)OCCO4)[n+]2[O-])CC1 | 37.7 | -1.8 | -1.8 | 22.2 | 44.4* | 29.1 | nt
O=C(Nc1ncc2c(n1)-c1ccccc1CC2)c1cccc(Cl)c1 | 40.1 | 0.6 | 1.3 | 44.1* | 48.9* | 42.9* | 22.6
Cc1ccc2nc(N3CCN(C(=O)CCCC(=O)O)CC3)nc(-c3ccccc3)c2c1 | 29.3 | 1.2 | 6.0 | 21.0 | 24.6 | nt | nt
Cc1ccc(-c2[nH]ncc2C(=O)c2ccc(Br)cc2)c(O)c1 | 42.6 | -1.3 | 0.7 | 6.5 | 42.2* | 23.2 | nt
COc1cccc(Oc2nnnn2-c2ccccc2)c1 | 33.9 | 4.6 | 1.7 | 21.6 | 41.7* | 32.9* | nt
N#C/C(=C/c1ccc(N2CCCCC2)o1)c1cccc(F)c1 | 37.9 | 19.7 | 6.2 | 46.4* | 55.3* | 50.6* | 28.1
C[C@H]1CCC[C@]2(C)C[C@H]3OC(=O)C(CN4CCCCCC4)[C@H]3C=C12 (stereo partly drawn) | 44.1 | 3.3 | -6.8 | 42.5* | 44.2* | 40.7* | 48.9*
CSCc1c(C(=O)NC2CCCc3ccccc32)oc2ccccc12 (stereo not drawn) | 24.1 | -1.1 | -2.4 | 40.9* | 50.1* | 33.1* | -2.1
Cn1cc(-c2nc3ccccc3[nH]2)c2ccccc21 | -10.1 | 3.4 | 0.0 | 71.2* | 41.0* | 26.6 | -3.0
COc1ccc(OCC(=O)O/N=C(\N)Cc2ccc(Cl)cc2)cc1 | 47.3 | 2.8 | -1.9 | 54.1* | 62.3* | 57.7* | -40.0
O=C(NCCCNC(=O)c1ccco1)c1ccc(F)cc1 | -6.2 | -0.3 | -8.1 | 6.6 | -15.2 | nt | nt
O=C(c1ccc(F)cc1)C(CN1CCOCC1)c1ccccc1 (stereo not drawn) | 49.3 | 28.9 | -10.3 | 57.5* | 52.9* | 36.5* | 64.2*
Oc1ccccc1-c1nc(NCC2CCCO2)c2ccccc2n1 (stereo not drawn) | 31.2 | -1.6 | 0.1 | 60.6* | 55.6* | 40.5* | 26.8
O=C1CCCN1CCC12CC3CC(CC(C3)C1)C2 | 33.6 | -2.6 | 0.5 | 11.6 | 40.8* | 5.5 | nt
CC(C)c1cccc(C(C)C)c1OC(=O)[C@H]1OC(c2ccc(Br)cc2)=C[C@@H]1c1ccc(Br)cc1 | 10.4 | -0.8 | -3.1 | 7.9 | 10.2 | nt | nt
CC(=O)Nc1ccccc1OCC(=O)c1cc(C)n(Cc2cccs2)c1C | 18.9 | 6.6 | 2.3 | 15.5 | 48.4* | 19.0 | nt
O=C(NP(=O)(N1CCCC1)N1CCCC1)C1=C(N2CCOCC2)/C(=C/c2cccc([N+](=O)[O-])c2)CC1 | 11.1 | 0.3 | -0.1 | 16.3 | 27.9 | nt | nt
COCCN(Cc1cc2cc(C)ccc2[nH]c1=O)S(=O)(=O)c1ccc(Cl)cc1 | 6.2 | 2.0 | -3.4 | 19.9 | 17.2 | nt | nt
O=C(NCc1cccnc1)c1ccc(-c2ccc(Cl)cc2)o1 | 9.6 | -0.1 | 2.6 | 0.4 | 18.9 | nt | nt
SMILES | tim23-1 inh | CHOP UPR activ | XBP1 UPR activ | TIM10 inh | tim10-1 inh | tim10-1 conf | TIM10 conf
COc1cc(C(=S)N2CCOCC2)cc(OC)c1OC(=O)c1ccc(C)cc1 | 21.0 | -1.2 | -7.1 | 5.3 | 12.7 | nt | nt
C/C(=N\NC(=O)CCc1ccc(S(=O)(=O)N2CCOCC2)cc1)c1ccccc1Cl | 19.5 | 0.1 | -0.6 | 22.6 | 19.5 | nt | nt
CCc1ccc(O)c(N=Cc2cccc(C)c2O)c1 | 25.4 | 1.7 | 1.1 | 8.1 | 21.9 | nt | nt
O=C(/C=C/c1cc2ccccc2o1)c1ccccc1O | 48.0 | 4.1 | 2.3 | 58.3* | 40.5* | 49.2* | 57.8*
CCc1ccccc1N(C(=O)c1snc(C(N)=O)c1N)C(C(=O)NCC1CCCO1)c1ccc(C)o1 (stereo not drawn) | 22.2 | 0.0 | -2.4 | 1.2 | 32.8 | nt | nt
CC1CCC(NC(=O)Nc2cccs2)CC1 (stereo not drawn) | 36.8 | 2.6 | 3.6 | 59.6* | 54.1* | 73.2* | 46.4*
Cc1ccc(S(=O)(=O)N/N=C/c2cccc([N+](=O)[O-])c2)cc1 | 22.2 | -0.7 | -1.9 | -4.8 | 26.9 | nt | nt
O=C1c2cccc3c([N+](=O)[O-])ccc(c23)C(=O)N1c1nccs1 | 38.3 | -9.0 | -5.6 | 68.5* | 84.4* | 72.8* | 95.7*
Cc1cc(C)c(C(=O)COC(=O)C2CCN(c3ccc(C(F)(F)F)cn3)CC2)c(C)c1 | 21.3 | -1.3 | 0.2 | 11.4 | 24.8 | nt | nt
Cc1cc(C)n(S(=O)(=O)/C=C/c2ccccc2)n1 | 28.3 | -1.6 | -1.8 | 44.1* | 49.8* | 41.5* | 42.0*
S=c1[nH]nc(COc2ccccc2)n1/N=C/c1ccccc1Cl | 24.1 | -0.4 | 0.0 | 28.9 | 35.4 | nt | nt
CN1CCN(C2=C(Cl)C(=O)C(c3cnc(N4CCCCC4)s3)=C(Cl)C2=O)CC1 | 24.8 | -0.7 | -7.9 | 45.4* | 72.1* | 60.0* | 44.5*
COc1cc2c(cc1OC)C(c1cc(Br)ccc1F)N(C(=O)CCl)CC2 (stereo not drawn) | 45.9 | -4.0 | -9.3 | 45.2* | 41.5* | 40.4* | 43.1*
O=C(COc1c(F)c(F)c(C(F)(F)F)c(F)c1F)Nc1ccc(N2CCOCC2)c(Cl)c1 | 40.6 | -2.9 | -3.3 | 43.1* | 57.7* | 44.7* | 33.5*
Cc1cccc(C)c1OCC(=O)NNC(=S)NC(=O)C1CC1 | 36.6 | 0.4 | -2.2 | 2.2 | 7.6 | nt | nt
O=C(CCc1nnc(CCC2CCCCC2)o1)NCc1ccon1 | 3.0 | 2.8 | -1.2 | 3.8 | -4.6 | nt | nt
CC(C)COc1cccc(C(=O)NC(=S)NCc2cccnc2)c1 | 38.5 | -2.0 | -0.1 | 43.4* | 47.4* | 20.9 | -19.0
Cc1cccc(C(=O)Nc2ccccc2C(=O)OCC(=O)Nc2ccc(C#N)cc2)c1 | 20.1 | 3.2 | 2.8 | 38.2 | 43.3* | 11.2 | nt
